Test results: ChEMBL document CHEMBL1132158, “4-[[2-(1-Methyl-2-pyrrolidinyl)ethyl]thio]phenol hydrochloride (SIB-1553A): a novel cognitive enhancer with selectivity for neuronal nicotinic acetylcholine receptors” (J Med Chem, 1999)

Assays:
Assay type in all cases: functional
[1] = tested on: Rattus norvegicus; assay: Acetylcholine release data in […] rats when compound was administered subcutaneously at dose of 40 mg/kg; conditions: route subcutaneous
Method in brief: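 In vivo acetylcholine release from hippocampus of freely moving Sprague–Dawley rats after subcutaneous dosing. […] Mean ± SEM of 2–6 independent experiments, compared against saline control by two-way repeated measures ANOVA with Student–Newman–Keuls post-hoc test.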

[2] = organism: Rattus norvegicus; assay: In vitro efficacy to stimulate [3H]NE in rat hippocampus
Method in brief: (§1)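 Release of [3H]DA (striatum) or [3H]NE (hippocampus, prefrontal cortex) from rat brain slice preparations stimulated by test compound at 300 μM. […] Mean ± SD of 3–6 experiments.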

[3] = organism: Rattus norvegicus; assay: In vitro efficacy to stimulate [3H]NE in rat prefrontal cortex membrane slice; method in brief: as §1
[4] = organism: Rattus norvegicus; assay: In vitro efficacy to stimulate the release of [3H]dopamine from rat striatal slices; method in brief: as §1
[5] = tested on: Rattus norvegicus; assay: Acetylcholine release data in […] rats when compound was administered subcutaneously at dose of 40(mg/Kg)
[6] = organism: Rattus norvegicus; assay: In vitro efficacy to stimulate [3H]-dopamine from brain slice preparations
Method in brief: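 Striatal brain slices stimulated with test compound at 300 μM; [3H]dopamine release measured. […] Mean ± SD of 3–6 experiments.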

Row | SMILES | Activity [1] | Efficacy [2] | Efficacy [3] | Efficacy [4] | Activity [5] | Efficacy [6]
1 | CN1CCC[C@@H]1CCSc1ccc(O)cc1 | 10 | 0.2 | 0.3 | 4.1 | – | –
2 | CN1CCCC1CCSc1ccc(O)cc1 (configuration not stated) | 12 | 0.2 | 0.6 | 6.5 | – | –
3 | CN1CCC[C@H]1c1cccnc1 [NICOTINE] | – | 1 | 1 | 1 | – | –
4 | CN1CCC[C@H]1CCSc1ccc(O)cc1 | 13 | 0.3 | 0.35 | 4.3 | – | –
5 | CN1CCCC1CCSc1ccccc1 (configuration not stated) | – | – | – | – | 0.6 | 1.5
